Measurements reported in ChEMBL document CHEMBL1140906, “Examination of the biological role of the alpha(2-->6)-linked sialic acid in gangliosides binding to the myelin-associated glycoprotein (MAG)” (J Med Chem, 2009).

Target: T1, Myelin-associated glycoprotein (Homo sapiens) (UniProt P20916)
T1 sequence (whole entry): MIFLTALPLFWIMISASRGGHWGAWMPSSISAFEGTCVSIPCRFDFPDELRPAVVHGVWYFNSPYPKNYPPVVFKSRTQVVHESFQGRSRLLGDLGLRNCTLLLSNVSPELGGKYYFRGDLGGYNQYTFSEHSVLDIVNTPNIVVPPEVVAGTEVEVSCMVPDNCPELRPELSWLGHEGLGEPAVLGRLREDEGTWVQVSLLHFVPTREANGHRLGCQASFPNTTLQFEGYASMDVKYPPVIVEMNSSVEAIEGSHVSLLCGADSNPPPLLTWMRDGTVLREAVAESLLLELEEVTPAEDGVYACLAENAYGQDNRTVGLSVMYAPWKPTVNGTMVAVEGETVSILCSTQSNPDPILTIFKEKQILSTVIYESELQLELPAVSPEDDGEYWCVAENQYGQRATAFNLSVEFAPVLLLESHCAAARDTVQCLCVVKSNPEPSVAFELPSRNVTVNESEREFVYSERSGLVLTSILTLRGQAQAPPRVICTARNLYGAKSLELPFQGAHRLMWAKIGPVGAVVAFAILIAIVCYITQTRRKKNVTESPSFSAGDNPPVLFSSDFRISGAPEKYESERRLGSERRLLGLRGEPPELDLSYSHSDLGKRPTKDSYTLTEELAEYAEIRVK
Test: Inhibition of human IgG Fc-domain tagged MAG N-terminal domain expressed in CHO cells assessed as relative inhibition potency by hapten inhibition assay relative to (2R,4S,5R,6R)-5-acetamido-2-(((2R,3R,4R,5R,6R)-5-acetamido-4-((2R,3R,4S,5S,6R)-4-((2S,4S,5R)-5-acetamido-2-carboxy-4-hydroxy-6-((1S,2S)-1,2,3-trihydroxypropyl)tetrahydro-2H-pyran-2-yloxy)-3,5-dihydroxy-6-(hydroxymethyl)tetrahydro-2H-pyran-2-yloxy)-3-hydroxy-6-(2-(trimethylsilyl)ethoxy)tetrahydro-2H-pyran-2-yl)methoxy)-4-hydroxy-6-((1S,2R)-1,2,3-trihydroxypropyl)tetrahydro-2H-pyran-2-carboxylic acid
Assay type: cell-based
Outline: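 Hapten inhibition: oligosaccharide added to wells with immobilized Neu5Ac, then Fc-MAGd1-3 precomplexed with alkaline phosphatase-labelled anti-Fc antibody; overnight at 4 °C, washed, bound MAG read by initial rate of fluorescein release from fluorescein diphosphate. IC50 from at least eight concentrations, at least three independent titrations; rIP calculated against the reference compound included in each test.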

Ratio IC50	SMILES
0.4	CC(=O)N[C@H]1[C@H]([C@@H](O)[C@H](O)CO)O[C@@](O[C@H]2[C@@H](O)[C@@H](CO)O[C@@H](O[C@@H]3CCO[C@H](CO[C@@H](Cc4ccccc4)C(=O)O)[C@@H]3O)[C@@H]2O)(C(=O)O)C[C@@H]1O
61.5	CC(=O)N[C@H]1[C@H]([C@@H](O)[C@H](O)CNC(=O)c2ccccc2)O[C@@](O[C@H]2[C@@H](O)[C@@H](CO)O[C@@H](O[C@H]3[C@@H](O)[C@@H](CO)O[C@@H](OCC[Si](C)(C)C)[C@@H]3O)[C@@H]2O)(C(=O)O)C[C@@H]1O
314	CC(=O)N[C@H]1[C@H]([C@@H](O)[C@H](O)CNC(=O)c2ccccc2)O[C@@](O[C@H]2[C@@H](O)[C@@H](CO)O[C@@H](O[C@@H]3CCO[C@H](COCc4ccc(-c5ccccc5)cc4)[C@@H]3O)[C@@H]2O)(C(=O)O)C[C@@H]1O
0.17	CC(=O)N[C@H]1[C@H](OCC[Si](C)(C)C)O[C@H](CO[C@H](C)C(=O)O)[C@H](O)[C@@H]1O[C@@H]1O[C@H](CO)[C@H](O)[C@H](O[C@]2(C(=O)O)C[C@H](O)[C@@H](NC(C)=O)[C@H]([C@@H](O)[C@H](O)CO)O2)[C@H]1O
0.59	CC(=O)N[C@H]1[C@H]([C@@H](O)[C@H](O)CO)O[C@@](O[C@H]2[C@@H](O)[C@@H](CO)O[C@@H](O[C@@H]3CCO[C@H](COCc4ccccc4)[C@@H]3O)[C@@H]2O)(C(=O)O)C[C@@H]1O
0.4	CC(=O)N[C@H]1[C@H](OCC[Si](C)(C)C)O[C@H](CO[C@@H](Cc2ccccc2)C(=O)O)[C@H](O)[C@@H]1O[C@@H]1O[C@H](CO)[C@H](O)[C@H](O[C@]2(C(=O)O)C[C@H](O)[C@@H](NC(C)=O)[C@H]([C@@H](O)[C@H](O)CO)O2)[C@H]1O
1.25	CC(=O)N[C@H]1[C@H]([C@@H](O)[C@H](O)CO)O[C@@](O[C@H]2[C@@H](O)[C@@H](CO)O[C@@H](O[C@@H]3CCO[C@H](COCc4ccc(-c5ccccc5)cc4)[C@@H]3O)[C@@H]2O)(C(=O)O)C[C@@H]1O
377	CC(=O)N[C@H]1[C@H]([C@@H](O)[C@H](O)CNC(=O)c2ccc(Cl)cc2)O[C@@](O[C@H]2[C@@H](O)[C@@H](CO)O[C@@H](O[C@@H]3CCO[C@H](COCc4ccc(-c5ccccc5)cc4)[C@@H]3O)[C@@H]2O)(C(=O)O)C[C@@H]1O
0.26	CC(=O)N[C@H]1[C@H](OCC[Si](C)(C)C)O[C@H](CO)[C@H](O)[C@@H]1O[C@@H]1O[C@H](CO)[C@H](O)[C@H](O[C@]2(C(=O)O)C[C@H](O)[C@@H](NC(C)=O)[C@H]([C@@H](O)[C@H](O)CO)O2)[C@H]1O
0.31	CC(=O)N[C@H]1[C@H](OCC[Si](C)(C)C)O[C@H](CO[C@@H](C)C(=O)O)[C@H](O)[C@@H]1O[C@@H]1O[C@H](CO)[C@H](O)[C@H](O[C@]2(C(=O)O)C[C@H](O)[C@@H](NC(C)=O)[C@H]([C@@H](O)[C@H](O)CO)O2)[C@H]1O
1.24	CC(=O)N[C@H]1[C@H]([C@@H](O)[C@H](O)CO)O[C@@](O[C@H]2[C@@H](O)[C@@H](CO)O[C@@H](O[C@@H]3CCO[C@H](CO[C@@H](C)C(=O)O)[C@@H]3O)[C@@H]2O)(C(=O)O)C[C@@H]1O
0.3	CC(=O)N[C@H]1[C@H]([C@@H](O)[C@H](O)CO)O[C@@](OC[C@H]2O[C@@H](OCC[Si](C)(C)C)[C@H](O)[C@@H](O[C@@H]3O[C@H](CO)[C@H](O)[C@H](O[C@]4(C(=O)O)C[C@H](O)[C@@H](NC(C)=O)[C@H]([C@@H](O)[C@H](O)CO)O4)[C@H]3O)[C@H]2O)(C(=O)O)C[C@@H]1O
0.3	CC(=O)N[C@H]1[C@H]([C@@H](O)[C@H](O)CO)O[C@@](O[C@H]2[C@@H](O)[C@@H](CO)O[C@@H](O[C@H]3[C@@H](O)[C@@H](CO)O[C@@H](OCC[Si](C)(C)C)[C@@H]3O)[C@@H]2O)(C(=O)O)C[C@@H]1O
0.76	CC(=O)N[C@H]1[C@H]([C@@H](O)[C@H](O)CO)O[C@@](O[C@H]2[C@@H](O)[C@@H](CO)O[C@@H](O[C@@H]3CCO[C@H](CO)[C@@H]3O)[C@@H]2O)(C(=O)O)C[C@@H]1O
0.98	CC(=O)N[C@H]1[C@H]([C@@H](O)[C@H](O)CO)O[C@@](O[C@H]2[C@@H](O)[C@@H](CO)O[C@@H](O[C@@H]3CCO[C@H](CO[C@H](C)C(=O)O)[C@@H]3O)[C@@H]2O)(C(=O)O)C[C@@H]1O

Target: T2, Myelin-associated glycoprotein (Homo sapiens, UniProt P20916)
T2 sequence (P20916 whole entry): T1 sequence (whole entry)
Test: Binding affinity to human IgG Fc-domain tagged MAG N-terminal domain expressed in CHO cells by surface plasmon resonance
Outline: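 Fc-MAGd1-3 (three N-terminal MAG domains fused to human IgG Fc, CHO-expressed, protein A-purified) captured on an immobilized anti-human IgG Fc antibody on CM5 chip; reference surface prepared in parallel.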

Kd [µM]	SMILES
32.6	CC(=O)N[C@H]1[C@H]([C@@H](O)[C@H](O)CNC(=O)c2ccccc2)O[C@@](O[C@H]2[C@@H](O)[C@@H](CO)O[C@@H](O[C@H]3[C@@H](O)[C@@H](CO)O[C@@H](OCC[Si](C)(C)C)[C@@H]3O)[C@@H]2O)(C(=O)O)C[C@@H]1O
5	CC(=O)N[C@H]1[C@H]([C@@H](O)[C@H](O)CNC(=O)c2ccccc2)O[C@@](O[C@H]2[C@@H](O)[C@@H](CO)O[C@@H](O[C@@H]3CCO[C@H](COCc4ccc(-c5ccccc5)cc4)[C@@H]3O)[C@@H]2O)(C(=O)O)C[C@@H]1O
2.83	CC(=O)N[C@H]1[C@H]([C@@H](O)[C@H](O)CNC(=O)c2ccc(Cl)cc2)O[C@@](O[C@H]2[C@@H](O)[C@@H](CO)O[C@@H](O[C@@H]3CCO[C@H](COCc4ccc(-c5ccccc5)cc4)[C@@H]3O)[C@@H]2O)(C(=O)O)C[C@@H]1O
